Results reported in ChEMBL document CHEMBL4330115, “Discovery of a new class of valosine containing protein (VCP/P97) inhibitors for the treatment of non-small cell lung cancer” (Bioorg Med Chem, 2019).
Each block holds one compound with its values, some of them ahead of it.

Legend:
[1] = target: Transitional endoplasmic reticulum ATPase (Homo sapiens, UniProt P55072); experiment: Inhibition of human p97 using ATP as substrate after 60 mins by ADP-Glo assay
A549 = experiment: Antiproliferative activity against human A549 cells after 72 hrs by CCK-8 assay; type: functional, cell-based; conditions: A549, 72 h
[2] = Oral bioavailability in Sprague-Dawley rat at 30 mg/kg administered as single dose by LC-MS/MS analysis; type: ADME, organism-based; conditions: in vivo
Summary of the method: (§1)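 Male Sprague-Dawley rats received a single dose, iv by tail vein at 5 mg/kg or orally (ig) at 30 mg/kg. Vehicle was a solution of 40% PEG400, 10% castor oil, 5% EtOH and 45% buffered saline. Orbital sinus blood (0.1 mL) was taken into heparinized tubes at 2, 5, 15 and 30 min and at 1, 2, 4, 8 and 24 h, then centrifuged for plasma.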

[3] = MRT in Sprague-Dawley rat at 5 mg/kg, iv administered as single dose by LC-MS/MS analysis; type: ADME, organism-based; conditions: in vivo; summary of the method: as §1
[4] = Half life in Sprague-Dawley rat at 30 mg/kg, ig administered as single dose by LC-MS/MS analysis; type: ADME, organism-based; conditions: in vivo, po; summary of the method: as §1
[5] = AUC (0 to infinity) in Sprague-Dawley rat at 5 mg/kg, iv administered as single dose by LC-MS/MS analysis; type: ADME, organism-based; design: dose 5 mg/kg, route intravenous, time infinity; conditions: in vivo; summary of the method: as §1
[6] = AUC (0 to infinity) in Sprague-Dawley rat at 30 mg/kg, ig administered as single dose by LC-MS/MS analysis; type: ADME, organism-based; design: dose 30 mg/kg, route intragastric, time infinity; conditions: in vivo, po; summary of the method: as §1
[7] = AUC (0 to t) in Sprague-Dawley rat at 30 mg/kg, ig administered as single dose by LC-MS/MS analysis; type: ADME, organism-based; conditions: in vivo, po; summary of the method: as §1
[8] = Intrinsic clearance in dog liver microsomes at 1 uM after 60 mins by LC-MS analysis; type: ADME, Canis lupus familiaris, Microsome; conditions: 1 h
[9] = Half life in dog liver microsomes at 1 uM after 60 mins by LC-MS analysis; type: ADME, Canis lupus familiaris, Microsome
[10] = Intrinsic clearance in rat liver microsomes at 1 uM after 60 mins by LC-MS analysis; type: ADME, Microsome; conditions: 1 h
[11] = Intrinsic clearance in mouse liver microsomes at 1 uM after 60 mins by LC-MS analysis; type: ADME, Microsome; conditions: 1 h
[12] = MRT in Sprague-Dawley rat at 30 mg/kg, ig administered as single dose by LC-MS/MS analysis; type: ADME, organism-based; conditions: in vivo, po; summary of the method: as §1
[13] = Half life in Sprague-Dawley rat at 5 mg/kg, iv administered as single dose by LC-MS/MS analysis; type: ADME, organism-based; conditions: in vivo; summary of the method: as §1
[14] = Intrinsic clearance in monkey liver microsomes at 1 uM after 60 mins by LC-MS analysis; type: ADME, Macaca mulatta, Microsome; conditions: rhesus monkey, 1 h
[15] = Half life in human liver microsomes at 1 uM after 60 mins by LC-MS analysis; type: ADME, Microsome
[16] = Half life in monkey liver microsomes at 1 uM after 60 mins by LC-MS analysis; type: ADME, Macaca mulatta, Microsome; conditions: rhesus monkey
[17] = Cmax in Sprague-Dawley rat at 30 mg/kg, ig administered as single dose by LC-MS/MS analysis; type: ADME, organism-based; design: dose 30 mg/kg, route intragastric; conditions: in vivo, po; summary of the method: as §1
[18] = Half life in mouse liver microsomes at 1 uM after 60 mins by LC-MS analysis; type: ADME, Microsome
[19] = AUC (0 to t) in Sprague-Dawley rat at 5 mg/kg, iv administered as single dose by LC-MS/MS analysis; type: ADME, organism-based; conditions: in vivo; summary of the method: as §1
[20] = Tmax in Sprague-Dawley rat at 5 mg/kg, iv administered as single dose by LC-MS/MS analysis; type: ADME, organism-based; conditions: in vivo; summary of the method: as §1
[21] = Intrinsic clearance in human liver microsomes at 1 uM after 60 mins by LC-MS analysis; type: ADME, Microsome; conditions: 1 h
[22] = Half life in rat liver microsomes at 1 uM after 60 mins by LC-MS analysis; type: ADME, Microsome
[23] = Tmax in Sprague-Dawley rat at 30 mg/kg, ig administered as single dose by LC-MS/MS analysis; type: ADME, organism-based; conditions: in vivo, po; summary of the method: as §1
[24] = Cmax in Sprague-Dawley rat at 5 mg/kg, iv administered as single dose by LC-MS/MS analysis; type: ADME, organism-based; design: dose 5 mg/kg, route intravenous; conditions: in vivo; summary of the method: as §1

Transitional endoplasmic reticulum ATPase, sequence (P55072 whole entry): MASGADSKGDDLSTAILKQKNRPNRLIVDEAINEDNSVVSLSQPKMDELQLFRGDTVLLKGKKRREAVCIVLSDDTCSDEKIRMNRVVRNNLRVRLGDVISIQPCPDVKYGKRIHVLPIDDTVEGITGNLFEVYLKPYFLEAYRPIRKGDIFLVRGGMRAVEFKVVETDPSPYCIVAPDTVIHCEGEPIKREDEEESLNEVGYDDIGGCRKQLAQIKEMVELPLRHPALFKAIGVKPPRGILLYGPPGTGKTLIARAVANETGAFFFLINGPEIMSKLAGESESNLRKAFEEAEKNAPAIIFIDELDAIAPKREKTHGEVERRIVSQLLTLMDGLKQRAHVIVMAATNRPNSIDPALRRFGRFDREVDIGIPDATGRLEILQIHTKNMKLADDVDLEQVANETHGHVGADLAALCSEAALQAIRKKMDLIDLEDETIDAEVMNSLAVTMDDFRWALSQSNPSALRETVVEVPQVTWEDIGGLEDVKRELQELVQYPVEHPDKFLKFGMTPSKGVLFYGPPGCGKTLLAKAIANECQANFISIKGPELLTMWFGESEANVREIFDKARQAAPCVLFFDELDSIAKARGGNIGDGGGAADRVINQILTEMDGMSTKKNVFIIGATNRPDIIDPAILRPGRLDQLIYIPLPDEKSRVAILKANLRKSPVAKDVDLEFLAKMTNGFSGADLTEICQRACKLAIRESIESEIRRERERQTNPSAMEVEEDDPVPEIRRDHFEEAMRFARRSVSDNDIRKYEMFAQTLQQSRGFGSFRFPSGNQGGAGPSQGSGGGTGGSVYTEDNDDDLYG

Compound: Cc1cc2c(C(N)=O)cccc2n1-c1nc2c(c(NCc3ccccc3)n1)CCCCCC2
- IC50 ([1]; read-out: IC50): 120 nM

Compound: CC(=O)Nc1cccc2c1ccn2-c1nc2c(c(NCc3ccccc3)n1)COCC2
- IC50 ([1]; read-out: IC50): 922 nM

Compound: NC(=O)c1cccc(Nc2nc3c(c(NCc4ccccc4)n2)COCC3)c1
- IC50 [1]: Not Active

Compound: Cc1cc2c(NS(=O)(=O)C3CC3)cccc2n1-c1nc2c(c(NCc3ccccc3)n1)COCC2
- IC50 ([1]; read-out: IC50): 34.6 nM
- IC50 (A549): 2100 nM

Compound: Cc1cc2c(C(N)=O)cccc2n1-c1nc2c(c(NCc3ccccc3)n1)CCCCC2
- IC50 ([1]; read-out: IC50): 82.8 nM
- IC50 (A549): 2600 nM

Compound: Cc1cc2c(C(N)=O)cccc2n1-c1nc2c(c(NCC3CC3)n1)COCC2
- IC50 [1]: Not Active

Compound: Cc1cc2c(NS(=O)(=O)c3ccccc3)cccc2n1-c1nc2c(c(NCc3ccccc3)n1)COCC2
- IC50 ([1]; read-out: IC50): 135 nM

Compound: Cc1cc2c(C(N)=S)cccc2n1-c1nc2c(c(NCc3ccccc3)n1)COCC2
- IC50 ([1]; read-out: IC50): 193 nM

Compound: Cc1cc2c(C(N)=O)cccc2n1-c1nc2c(c(NCCN3CCOCC3)n1)COCC2
- IC50 [1]: Not Active

Compound: Cc1cc2c(C(N)=O)cccc2n1-c1nc2c(c(NCc3ccncc3)n1)COCC2
- IC50 [1]: Not Active

Compound: Cc1cc2c(NS(=O)(=O)C(F)(F)F)cccc2n1-c1nc2c(c(NCc3ccccc3)n1)COCC2
- IC50 ([1]; read-out: IC50): 101 nM

Compound: Cc1cc2c(C(N)=O)cccc2n1-c1nccc(NCc2ccccc2)n1
- IC50 ([1]; read-out: IC50): 161 nM

Compound: Cc1cc2c(C(N)=O)cccc2n1-c1nc2c(c(NCc3ccccc3)n1)COCC2 [CB-5083]
- CLint [8]: 54.7 mL/min/kg
- half-life at 1 µM [9]: 36.5 min
- CLint [10]: 146 mL/min/kg
- CLint [11]: 38.6 mL/min/kg
- CLint [14]: 127 mL/min/kg
- half-life at 1 µM [15]: 25.8 min
- half-life at 1 µM [16]: 14.7 min
- half-life at 1 µM [18]: 141 min
- CLint [21]: 48.4 mL/min/kg
- half-life at 1 µM [22]: 17 min

Results, then the compound that gave them:

- IC50 ([1]; read-out: IC50): 58.3 nM
- IC50 (A549): 4600 nM
Compound: C=CC(=O)Nc1cccc2c1cc(C)n2-c1nc2c(c(NCc3ccccc3)n1)COCC2

- bioavailability [2]: 4.2%
- MRT [3]: 271 min
- half-life [4]: 274 min
- AUC(0-inf) [5]: 7420 ng·h/mL
- AUC(0-inf) [6]: 2560 ng·h/mL
- AUC(0-t) [7]: 1770 ng·h/mL
- CLint [8]: 55 mL/min/kg
- half-life at 1 µM [9]: 36.3 min
- CLint [10]: 149 mL/min/kg
- CLint [11]: 114 mL/min/kg
- IC50 ([1]; read-out: IC50): 36.4 nM
- MRT [12]: 425 min
- half-life [13]: 218 min
- IC50 (A549): 1600 nM
- CLint [14]: 152 mL/min/kg
- half-life at 1 µM [15]: 42.3 min
- half-life at 1 µM [16]: 12.3 min
- Cmax [17]: 191 ng/mL
- half-life at 1 µM [18]: 47.8 min
- AUC(0-t) [19]: 6950 ng·h/mL
- Tmax [20]: 3 min
- CLint [21]: 29.5 mL/min/kg
- half-life at 1 µM [22]: 16.8 min
- Tmax [23]: 160 min
- Cmax [24]: 3380 ng/mL
Compound: Cc1cc2c(NS(C)(=O)=O)cccc2n1-c1nc2c(c(NCc3ccccc3)n1)COCC2

- IC50 [1]: Not Active
Compound: C=CC(=O)Nc1cccc2c1cc(C)n2-c1nc2c(c(NCC3CC3)n1)COCC2

- IC50 ([1]; read-out: IC50): 387 nM
Compound: Cc1cc2c(NC(=O)/C=C/CN(C)C)cccc2n1-c1nc2c(c(NCc3ccccc3)n1)COCC2

- IC50 ([1]; read-out: IC50): 129 nM
Compound: CC(=O)Nc1cccc2c1cc(C)n2-c1nc2c(c(NCc3ccccc3)n1)COCC2

- IC50 ([1]; read-out: IC50): 449 nM
Compound: Cc1cc2c(NC(=O)CN3CCCC3)cccc2n1-c1nc2c(c(NCc3ccccc3)n1)COCC2

- IC50 [1]: Not Active
Compound: C=CC(=O)Nc1cccc2c1cc(C)n2-c1nc2c(c(NCc3cccc4ccccc34)n1)COCC2

- IC50 ([1]; read-out: IC50): 5100 nM
Compound: C=CC(=O)Nc1cccc2c1cc(C)n2-c1nc2c(c(NCc3ccncc3)n1)COCC2

- IC50 ([1]; read-out: IC50): 308 nM
Compound: Cc1cc2c(NC(=O)CCl)cccc2n1-c1nc2c(c(NCc3ccccc3)n1)COCC2

- IC50 ([1]; read-out: IC50): 447 nM
Compound: Cc1cc2c(NC(=O)/C=C/c3ccccc3)cccc2n1-c1nc2c(c(NCc3ccccc3)n1)COCC2
